These results are taken from ChEMBL document CHEMBL1148687, “Identification of a novel 4-aminomethylpiperidine class of M3 muscarinic receptor antagonists and structural insight into their M3 selectivity” (J Med Chem, 2006).

A value given as a limit tells only on which side of the number the result lay.

The target of assay [1] is T1, Muscarinic acetylcholine receptor M3 (Homo sapiens, UniProt P20309). Put plainly: Inhibition of [3H]NMS binding to human cloned M3 receptor expressed in CHO cells. In kind it is cell-based. In a few lines:
(§1)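 Competition against specific [3H]-NMS binding on membranes of CHO cells expressing cloned human receptor subtypes. Assay buffer 50 mM Tris-HCl, 10 mM MgCl2, 1 mM EDTA, pH 7.4, highest final concentration 10 µM.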
Target sequence in this assay (P20309 whole entry): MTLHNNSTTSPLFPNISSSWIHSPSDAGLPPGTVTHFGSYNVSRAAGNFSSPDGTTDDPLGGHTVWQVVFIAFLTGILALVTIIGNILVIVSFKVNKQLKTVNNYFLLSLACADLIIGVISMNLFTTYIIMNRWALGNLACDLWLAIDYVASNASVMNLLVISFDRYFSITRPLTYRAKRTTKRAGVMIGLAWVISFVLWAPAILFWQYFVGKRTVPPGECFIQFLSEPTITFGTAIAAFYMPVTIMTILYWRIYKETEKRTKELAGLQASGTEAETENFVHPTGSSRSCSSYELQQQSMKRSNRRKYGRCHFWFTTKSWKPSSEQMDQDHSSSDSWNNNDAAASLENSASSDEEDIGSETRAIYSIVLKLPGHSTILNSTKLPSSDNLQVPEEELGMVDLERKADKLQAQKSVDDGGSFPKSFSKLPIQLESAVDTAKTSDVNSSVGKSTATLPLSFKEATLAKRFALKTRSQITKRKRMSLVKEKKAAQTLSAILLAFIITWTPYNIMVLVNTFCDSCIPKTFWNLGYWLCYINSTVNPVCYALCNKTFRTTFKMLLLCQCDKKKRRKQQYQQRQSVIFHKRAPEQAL

For assay [2], the target named is T2, Muscarinic acetylcholine receptor M1 (Homo sapiens, UniProt P11229).
T2 sequence (P11229 whole entry): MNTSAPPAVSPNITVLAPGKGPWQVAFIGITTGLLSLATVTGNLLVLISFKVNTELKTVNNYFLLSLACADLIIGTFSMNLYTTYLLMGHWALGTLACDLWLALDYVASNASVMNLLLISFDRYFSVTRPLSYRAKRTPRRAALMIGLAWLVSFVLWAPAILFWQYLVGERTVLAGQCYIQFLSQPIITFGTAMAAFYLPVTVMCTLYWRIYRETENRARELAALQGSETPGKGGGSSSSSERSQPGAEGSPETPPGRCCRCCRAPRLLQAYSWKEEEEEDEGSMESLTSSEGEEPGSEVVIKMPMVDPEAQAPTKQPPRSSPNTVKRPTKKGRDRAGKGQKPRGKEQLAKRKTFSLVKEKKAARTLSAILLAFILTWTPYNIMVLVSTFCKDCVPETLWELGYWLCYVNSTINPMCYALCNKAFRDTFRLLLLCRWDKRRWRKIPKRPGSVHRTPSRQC
Put plainly: Inhibition of [3H]NMS binding to human cloned M1 receptor expressed in CHO cells. In kind it is cell-based. An outline of the steps: as §1

The target of assay [3] is T3, Muscarinic acetylcholine receptor M5 (Homo sapiens, UniProt P08912).
T3 sequence (P08912 whole entry): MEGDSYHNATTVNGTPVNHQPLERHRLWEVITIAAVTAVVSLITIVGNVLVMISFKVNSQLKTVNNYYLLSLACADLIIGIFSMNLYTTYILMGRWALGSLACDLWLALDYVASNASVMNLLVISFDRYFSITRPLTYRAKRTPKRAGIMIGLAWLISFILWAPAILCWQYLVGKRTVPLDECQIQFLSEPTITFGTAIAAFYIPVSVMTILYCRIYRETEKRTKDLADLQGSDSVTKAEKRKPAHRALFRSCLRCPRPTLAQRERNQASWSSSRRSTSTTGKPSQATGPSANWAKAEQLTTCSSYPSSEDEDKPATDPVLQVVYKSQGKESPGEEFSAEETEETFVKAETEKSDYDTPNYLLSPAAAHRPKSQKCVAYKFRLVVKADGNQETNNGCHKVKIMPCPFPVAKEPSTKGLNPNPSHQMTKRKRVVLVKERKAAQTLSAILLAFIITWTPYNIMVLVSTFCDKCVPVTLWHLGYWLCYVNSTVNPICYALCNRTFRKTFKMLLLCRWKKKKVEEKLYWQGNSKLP
The experiment in a line: Inhibition of [3H]NMS binding to human cloned M5 receptor expressed in CHO cells. Type of assay: cell-based. An outline of the steps: as §1

For assay [4], the target named is T4, Muscarinic acetylcholine receptor M4 (Homo sapiens, UniProt P08173).
T4 sequence (P08173 whole entry): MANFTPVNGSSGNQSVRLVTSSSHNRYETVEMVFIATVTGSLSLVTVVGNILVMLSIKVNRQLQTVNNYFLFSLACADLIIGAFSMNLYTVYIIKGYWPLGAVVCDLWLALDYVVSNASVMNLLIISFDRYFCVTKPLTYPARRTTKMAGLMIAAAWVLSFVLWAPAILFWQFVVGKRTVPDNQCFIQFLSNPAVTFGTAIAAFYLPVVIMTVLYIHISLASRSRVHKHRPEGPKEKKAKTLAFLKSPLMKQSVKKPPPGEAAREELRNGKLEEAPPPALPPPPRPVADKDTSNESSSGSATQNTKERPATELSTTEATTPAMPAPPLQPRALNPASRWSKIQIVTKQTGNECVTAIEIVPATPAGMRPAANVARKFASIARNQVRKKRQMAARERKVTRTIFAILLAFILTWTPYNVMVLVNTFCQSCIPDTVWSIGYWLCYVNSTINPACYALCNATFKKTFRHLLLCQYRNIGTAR
Put plainly: Inhibition of [3H]NMS binding to human cloned M4 receptor expressed in CHO cells. In kind it is cell-based. In a few lines: as §1

Assay [5] deals with Muscarinic acetylcholine receptor M3 (Rattus norvegicus) (UniProt P08483). The experiment in a line: (§2) Antagonist activity at M3 receptor assessed as inhibition of carbachol-induced contraction of rat trachea. In kind it is functional. An outline of the steps:
(§3)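 Contraction of isolated rat trachea evoked by carbachol, antagonist given at several doses. Four experiments per dose, reported as mean ± SEM. Schild regression analysis applied to the data.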

The target of assay [6] is Muscarinic acetylcholine receptor M3 (Rattus norvegicus, UniProt P08483). The assay is described as §2. As to conditions: read-out: pA2 (converted). In kind it is functional. An outline of the steps: as §3
Assay [7] has as its target T5, Muscarinic acetylcholine receptor M2 (Rattus norvegicus, UniProt P10980).
T5 sequence (P10980 whole entry): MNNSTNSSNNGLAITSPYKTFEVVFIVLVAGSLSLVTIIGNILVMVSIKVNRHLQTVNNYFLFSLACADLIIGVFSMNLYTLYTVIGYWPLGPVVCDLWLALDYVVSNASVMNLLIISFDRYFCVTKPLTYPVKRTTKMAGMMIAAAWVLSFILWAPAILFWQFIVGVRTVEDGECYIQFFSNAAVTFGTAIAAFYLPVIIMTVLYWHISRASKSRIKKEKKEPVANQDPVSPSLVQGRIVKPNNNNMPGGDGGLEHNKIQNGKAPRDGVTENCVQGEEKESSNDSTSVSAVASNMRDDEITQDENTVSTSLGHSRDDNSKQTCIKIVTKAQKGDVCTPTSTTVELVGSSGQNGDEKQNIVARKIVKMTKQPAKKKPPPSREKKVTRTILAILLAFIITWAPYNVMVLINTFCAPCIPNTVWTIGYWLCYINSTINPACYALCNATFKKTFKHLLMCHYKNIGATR
Put plainly: Antagonist activity at M2 receptor assessed as inhibition of carbachol-induced bradycardia in rat atria. Type of assay: functional. Conditions: read-out: pA2 (converted). An outline of the steps:
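Isolated rat right atria, bradycardia evoked by carbachol, antagonist given at several doses. Four experiments per dose, reported as mean ± SEM. Potency obtained by Schild regression analysis.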

The target of assay [8] is T1, Muscarinic acetylcholine receptor M3. Put plainly: Inhibition of [3H]NMS binding to human cloned M3 receptor expressed in CHO cells at 1 uM. Type of assay: cell-based.
Target sequence in this assay (P20309 whole entry, looked up): as the sequence (P20309 whole entry) above

What is called Ki is a dissociation constant, usually derived from enzyme kinetics or from competition with a known ligand. The term inhibition denotes the drop in the measured response relative to a control, in per cent.

Muscarinic acetylcholine receptor M3 (Rattus norvegicus), sequence (P08483 whole entry, looked up): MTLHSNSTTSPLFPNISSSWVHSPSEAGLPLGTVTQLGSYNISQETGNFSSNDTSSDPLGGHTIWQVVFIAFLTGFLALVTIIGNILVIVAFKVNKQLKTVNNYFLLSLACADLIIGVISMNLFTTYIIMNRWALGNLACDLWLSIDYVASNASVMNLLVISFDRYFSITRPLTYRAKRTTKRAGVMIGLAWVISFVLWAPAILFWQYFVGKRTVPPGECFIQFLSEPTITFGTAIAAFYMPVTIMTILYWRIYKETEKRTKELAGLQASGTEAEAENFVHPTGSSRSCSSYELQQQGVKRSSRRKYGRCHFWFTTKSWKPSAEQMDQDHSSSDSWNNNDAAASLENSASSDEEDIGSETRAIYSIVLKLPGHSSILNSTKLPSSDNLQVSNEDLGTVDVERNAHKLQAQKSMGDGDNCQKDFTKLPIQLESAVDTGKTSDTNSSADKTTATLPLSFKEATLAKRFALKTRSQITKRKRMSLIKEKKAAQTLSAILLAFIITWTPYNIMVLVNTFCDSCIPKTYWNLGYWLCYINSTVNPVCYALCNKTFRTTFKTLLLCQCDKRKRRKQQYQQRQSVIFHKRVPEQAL
Muscarinic acetylcholine receptor M3 (Rattus norvegicus, UniProt P08483), sequence (P08483 whole entry): as the sequence (P08483 whole entry, looked up) above

On to `O=C(NCC1CCNCC1)[C@H]1CCCN1C(=O)[C@@H]1C[C@@H](O)CN1C(=O)CC(c1ccc(Cl)cc1)(c1ccc(Cl)cc1)c1ccc(Cl)cc1`, for which the Ki in assay [1] was 0.39 nM; in assay [2], 93 nM; in assay [3], 2500 nM; in assay [4], 53 nM.

Turning to `O=C(NCC1CCN(C2CCCC2)CC1)[C@H]1CCCN1C(=O)[C@@H]1C[C@@H](O)CN1C(=O)CC(c1ccc(F)cc1)(c1ccc(F)cc1)c1ccc(F)cc1`, the Ki in assay [1] stood at 0.51 nM; in assay [2], 210 nM; in assay [3], 3200 nM; in assay [4], 48 nM.

On to `O=C(NC[C@@H]1CCCNC1)[C@H]1CCCN1C(=O)[C@@H]1C[C@@H](O)CN1C(=O)CC(c1ccc(Cl)cc1)(c1ccc(Cl)cc1)c1ccc(Cl)cc1`, for which the inhibition constant Ki in assay [1] was 1.6 nM; in assay [2] it was 460 nM; in assay [3], 2700 nM; in assay [4], 120 nM.

With `O=C(NCC1CCNCC1)[C@H]1CCCN1C(=O)[C@@H]1C[C@@H](O)CN1C(=O)CC(c1ccccc1)(c1ccccc1)c1ccccc1`, the Ki in assay [1] is 4.2 nM; in assay [2], 1800 nM; in assay [3], above 5100 nM; in assay [4], 480 nM.

In the case of `O=C(NCC1CCNCC1)[C@H]1CCCN1C(=O)[C@@H]1C[C@@H](O)CN1C(=O)CC(c1ccc(F)cc1)(c1ccc(F)cc1)c1ccc(F)cc1`, the Ki stood at 0.3 nM in assay [1], 170 nM in assay [2], 3500 nM in assay [3] and 42 nM in assay [4]. Moreover, the Activity result in assay [5] is “Dose-dependent effect”. In addition, the Kb in assay [6] was 0.224 nM; in assay [7], 204 nM.

Take `CN1CCC(CNC(=O)[C@H]2CCCN2C(=O)[C@@H]2C[C@@H](O)CN2C(=O)CC(c2ccc(F)cc2)(c2ccc(F)cc2)c2ccc(F)cc2)CC1`: the inhibition constant Ki in assay [1] stood at 0.51 nM; in assay [2], 270 nM; in assay [3], 1600 nM; in assay [4] it was 41 nM.

As for `O=C(NC[C@H]1CCCNC1)[C@H]1CCCN1C(=O)[C@@H]1CCCN1C(=O)CC(c1ccccc1)(c1ccccc1)c1ccccc1`, the Ki in assay [1] is 99 nM; in assay [2] it was above 2500 nM; in assay [3] it was above 5000 nM; in assay [4], above 1700 nM. In assay [8], this compound displayed an inhibition of 74%.

`O=C(NC[C@@H]1CCCNC1)[C@H]1CCCN1C(=O)[C@@H]1C[C@@H](O)CN1C(=O)CC(c1ccccc1)(c1ccccc1)c1ccccc1`: the Ki in assay [1] was 3.7 nM; in assay [2], above 2600 nM; in assay [3] it was above 5100 nM; in assay [4], 290 nM.

Regarding `CCN1CCC(CNC(=O)[C@H]2CCCN2C(=O)[C@@H]2C[C@@H](O)CN2C(=O)CC(c2ccc(F)cc2)(c2ccc(F)cc2)c2ccc(F)cc2)CC1`, the Ki in assay [1] was determined as 0.92 nM; in assay [2], 580 nM; in assay [3], 2800 nM; in assay [4], 92 nM.

Consider `O=C(NC[C@@H]1CCCNC1)[C@H]1CCCN1C(=O)[C@@H]1C[C@@H](O)CN1C(=O)CC(c1ccc(F)cc1)(c1ccc(F)cc1)c1ccc(F)cc1`, for which the inhibition constant (Ki) in assay [1] was 0.39 nM; in assay [2] it was 300 nM; in assay [3], 1700 nM; in assay [4] it was 39 nM.

With `O=C(NCC1CCN(CC2CCC2)CC1)[C@H]1CCCN1C(=O)[C@@H]1C[C@@H](O)CN1C(=O)CC(c1ccc(F)cc1)(c1ccc(F)cc1)c1ccc(F)cc1`, the inhibitory constant (Ki) was found to be 0.53 nM in assay [1], 220 nM in assay [2], 3100 nM in assay [3] and 31 nM in assay [4].
